Five molecules from article PMC2696058 (Bioorganic & medicinal chemistry, 2009) can be followed below.

The target in one data set is N^5CAIR synthetase (Escherichia coli, UniProt P09029). Kind of data set: Kinetic analysis, PK/LDH coupled ATPase assay. Particulars: for Inhibition of N^5CAIR synthetase by DMSO (non-aqueous) solutions: compound added as DMSO solution, not aqueous solution; for Mode of inhibition with respect to AIR / Mode of inhibition with respect to ATP: steady-state kinetics; for Mode of inhibition with respect to AIR: varied AIR; for Mode of inhibition with respect to ATP: varied ATP. The data set is classed as biochemical.

Data set [1] in a line: Decomposition of compound solutions followed by TLC. Type of data set: physicochemical. Particulars: aqueous solution.
The target in data set [2] is T1, human AIR carboxylase:SAICAR synthetase (Homo sapiens, UniProt P22234).
T1 sequence (P22234 1-425): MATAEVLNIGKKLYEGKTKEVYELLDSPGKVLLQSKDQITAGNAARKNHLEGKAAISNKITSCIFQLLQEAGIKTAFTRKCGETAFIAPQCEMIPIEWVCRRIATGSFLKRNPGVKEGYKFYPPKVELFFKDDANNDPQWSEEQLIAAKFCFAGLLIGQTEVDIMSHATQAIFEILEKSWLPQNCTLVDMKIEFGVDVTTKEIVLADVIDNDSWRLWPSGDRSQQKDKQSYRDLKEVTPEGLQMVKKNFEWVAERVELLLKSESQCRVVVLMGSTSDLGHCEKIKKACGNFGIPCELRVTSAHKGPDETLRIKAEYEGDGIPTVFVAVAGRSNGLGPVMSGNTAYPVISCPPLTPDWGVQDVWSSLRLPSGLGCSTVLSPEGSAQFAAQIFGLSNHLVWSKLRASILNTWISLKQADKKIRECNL
Nature of the data set: Coupled assay against human bifunctional enzyme. Type of data set: biochemical. Particulars: 200 μM compound, both activities assayed simultaneously. An outline of the steps:
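His-tagged human bifunctional AIR carboxylase:SAICAR synthetase, expressed from a pET22b vector and purified on a cobalt affinity column, >95% pure by SDS-PAGE. The carboxylase and synthetase activities were measured together in one coupled assay, following a method previously described for the Gallus gallus bifunctional enzyme.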

Sequence of N^5CAIR synthetase (P09029 whole entry): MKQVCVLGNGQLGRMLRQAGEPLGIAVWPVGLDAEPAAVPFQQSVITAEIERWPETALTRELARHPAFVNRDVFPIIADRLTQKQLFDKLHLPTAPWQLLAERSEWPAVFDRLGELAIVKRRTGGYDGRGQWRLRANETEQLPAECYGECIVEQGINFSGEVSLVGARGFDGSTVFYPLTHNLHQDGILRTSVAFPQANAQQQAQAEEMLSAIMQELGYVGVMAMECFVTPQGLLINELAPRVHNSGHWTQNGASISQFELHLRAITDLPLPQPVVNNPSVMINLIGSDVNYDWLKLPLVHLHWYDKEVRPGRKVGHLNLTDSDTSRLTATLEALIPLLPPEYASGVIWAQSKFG

In the case of `Cc1nonc1NC1(O)C(=O)c2ccccc2C1=O` [Compound 1], the “Inhibition of N^5CAIR synthetase by DMSO (non-aqueous) solutions” value at N^5CAIR synthetase was “neither compound resulted in inhibition”. The “Time to complete decomposition to ninhydrin” value in data set [1] is recorded as “approximately 30 minutes”.
The matching figures for `Cc1nc(NC2(O)C(=O)c3ccccc3C2=O)cs1` [Compound 2]: “neither compound resulted in inhibition” and “around 45 minutes”.
Take `CCN(CC)C(=O)CN1C(=O)C(=O)c2ccccc21` [Compound 7]: the “Inhibition of either enzymatic activity (AIR carboxylase, SAICAR synthetase)” value (“Inhibition of either enzymatic activity” below) in data set [2] is “no inhibition”. In addition, at N^5CAIR synthetase, the “Mode of inhibition with respect to AIR” value is reported as “non-competitive” and the “Mode of inhibition with respect to ATP” value was “non-competitive”.
As for `CCOC(=O)c1noc(C)c1-c1csc(CS(=O)(=O)c2ccc(Cl)cc2)n1` [Compound 13], the “Inhibition of either enzymatic activity” value in data set [2] was “no inhibition”. Also, on N^5CAIR synthetase, the “Mode of inhibition with respect to AIR” value is reported as “competitive” and the “Mode of inhibition with respect to ATP” value is “uncompetitive”.
For `Cc1cc2nc3c(=O)[nH]c(=O)nc-3n(C[C@H](O)[C@H](O)[C@H](O)CO)c2cc1C` [Compound 14, riboflavin], the “Inhibition of either enzymatic activity” value in data set [2] was “no inhibition”. On N^5CAIR synthetase, the “Mode of inhibition with respect to AIR” value was “noncompetitive” and the “Mode of inhibition with respect to ATP” value was “noncompetitive”.
